Source: ChEMBL document CHEMBL1127367, “Antiproliferative properties of polyamine analogues: a structure-activity study” (J Med Chem, 1994)
pIC50, pKi: −log10 of the molar value.

Key:
[1] = target: Spermidine/spermine N(1)-acetyltransferase (SAT) (Mus musculus) (UniProt Q6P8J2+P48026); assay: […] spermidine/spermine N1-Acetyltransferase (SSAT) activity; format: functional; parameters: concentration or dose not given beside the values
L1210 [2] = assay: Compound was evaluated for its impact on putrescine (Put) levels after 48 hr at concentration 500 uM; format: functional, Mus musculus
[3] = target: T1, Ornithine decarboxylase (Mus musculus) (UniProt P00860); assay: Inhibition of ornithine decarboxylase (ODC) activity; format: functional; parameters: concentration or dose not given beside the values
T1 sequence (whole entry): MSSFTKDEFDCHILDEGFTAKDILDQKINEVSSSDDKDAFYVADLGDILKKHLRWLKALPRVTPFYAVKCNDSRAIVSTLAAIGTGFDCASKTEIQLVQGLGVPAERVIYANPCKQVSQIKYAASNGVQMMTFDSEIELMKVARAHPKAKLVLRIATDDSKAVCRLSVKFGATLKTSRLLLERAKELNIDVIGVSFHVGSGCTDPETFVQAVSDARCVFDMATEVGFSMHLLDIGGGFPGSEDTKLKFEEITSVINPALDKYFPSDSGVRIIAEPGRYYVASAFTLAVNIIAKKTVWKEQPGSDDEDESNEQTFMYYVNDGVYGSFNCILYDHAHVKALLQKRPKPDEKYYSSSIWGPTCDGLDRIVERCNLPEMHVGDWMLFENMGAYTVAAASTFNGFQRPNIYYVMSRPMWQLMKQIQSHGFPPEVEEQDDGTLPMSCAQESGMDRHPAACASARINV

L1210 [4] = assay: Compound level in L1210 cells after 48 hours of incubation at initial concentration of 100 uM is expressed as nmol/10e6 cells; format: functional, Mus musculus; parameters: unit: nmol/10^6 cells
L1210 [5] = assay: In vitro inhibition of L1210 growth after 48 hours.; format: functional, cell-based; details: Mus musculus, L1210, 48 h
Summary of the method: (§1)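 Log-phase L1210 cultures (0.5–1.0 × 10^5 cells/mL) treated with analogue diluted in sterile water and filter-sterilized. After 48 h, cells were reseeded and grown a further 48 h for the 96 h point. Cells counted by Coulter counter. % growth = (treated − inoculum)/(untreated − inoculum) × 100.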

L1210 [6] = assay: Compound was evaluated for its impact on spermidine levels after 48 hr at concentration 100 uM; format: functional, Mus musculus
[7] = target: T2, S-adenosylmethionine decarboxylase proenzyme 1 (Mus musculus) (UniProt P0DMN7); assay: Inhibition of S-Adenosyl-methionine decarboxylase (AdoMetDC) activity; format: functional; parameters: concentration or dose not given beside the values
T2 sequence (whole entry): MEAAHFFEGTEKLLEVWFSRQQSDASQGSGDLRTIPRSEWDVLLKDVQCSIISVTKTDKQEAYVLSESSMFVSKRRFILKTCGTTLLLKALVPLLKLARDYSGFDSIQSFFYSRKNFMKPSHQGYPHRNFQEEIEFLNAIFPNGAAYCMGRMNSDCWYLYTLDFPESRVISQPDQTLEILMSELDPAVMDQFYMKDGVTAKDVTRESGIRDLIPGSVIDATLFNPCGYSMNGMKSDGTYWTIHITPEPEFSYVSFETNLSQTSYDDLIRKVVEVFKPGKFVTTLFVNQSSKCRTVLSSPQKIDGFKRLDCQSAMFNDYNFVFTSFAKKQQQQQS

L1210 [8] = assay: Compound was evaluated for its impact on spermine levels after 48 hr at concentration 100 uM; format: functional, Mus musculus
L1210 [9] = assay: Compound level in L1210 cells after 48 hours of incubation at initial concentration of 500 uM is expressed as nmol/10e6 cells; format: functional, Mus musculus; parameters: unit: nmol/10^6 cells
L1210 [10] = assay: Compound was evaluated for its impact on spermine […] levels after 48 hr at concentration 500 uM; format: functional, Mus musculus
Summary of the method: (§2)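 L1210 suspension cultures were grown in RPMI-1640 with 10% NuSerum, 2% HEPES-MOPS and 1 mM aminoguanidine (37 °C, 5% CO2). Log-phase cells were treated for 48 h, then washed twice in cold RPMI-1640 and pelleted. Pellets were extracted with 0.6 N perchloric acid, and supernatants were held at −20 °C until HPLC. Polyamine levels are given as % of untreated controls.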

L1210 [11] = assay: Compound was evaluated for its impact on putrescine (Put) levels after 48 hr at concentration 100 uM; format: functional, Mus musculus
L1210 [12] = assay: Compound was evaluated for its impact on spermidine levels after 48 hr at concentration 500 uM; format: functional, Mus musculus
L1210 [13] = assay: Inhibition of radiolabeled spermidine uptake into L1210 cells in vitro.; format: functional, cell-based, Mus musculus
L1210 [14] = assay: Compound was evaluated for its impact on spermine levels after 48 hr at concentration 500 uM; format: functional, Mus musculus
L1210 [15] = assay: Compound was evaluated for its impact on spermine […] levels after 48 hr at concentration 100 uM; format: functional, Mus musculus; summary of the method: as §2
L1210 [16] = assay: In vitro inhibition of L1210 growth after 96 hours.; format: functional, cell-based; details: Mus musculus, L1210, 96 h; summary of the method: as §1
L1210 [17] = assay: Compound was evaluated for its impact on putrescine (Put) levels after 48 hr at concentration 30 uM; format: functional, Mus musculus; summary of the method: as §2
L1210 [18] = assay: Compound level in L1210 cells after 48 hours of incubation at initial concentration of 150 uM is expressed as nmol/10e6 cells; format: functional, Mus musculus
Summary of the method: (§3)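 Murine L1210 leukemia cells were kept in logarithmic growth as a suspension in RPMI-1640 with 10% NuSerum, 2% HEPES-MOPS buffer and 1 mM aminoguanidine, at 37 °C under 5% CO2. Log-phase cells were exposed to the analogue for 48 h. Intracellular analogue content is reported per 10^6 cells.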

L1210 [19] = assay: Compound was evaluated for its impact on spermidine levels after 48 hr at concentration 150 uM; format: functional, Mus musculus; summary of the method: as §2
L1210 [20] = assay: Compound was evaluated for its impact on spermidine levels after 48 hr at concentration 30 uM; format: functional, Mus musculus; summary of the method: as §2
L1210 [21] = assay: Compound level in L1210 cells after 48 hours of incubation at initial concentration of 30 uM is expressed as nmol/10e6 cells; format: functional, Mus musculus; summary of the method: as §3
L1210 [22] = assay: Compound was evaluated for its impact on putrescine (Put) levels after 48 hr at concentration 150 uM; format: functional, Mus musculus; summary of the method: as §2
L1210 [23] = assay: Compound was evaluated for its impact on spermine levels after 48 hr at concentration 30 uM; format: functional, Mus musculus
Summary of the method: (§4)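 Murine L1210 leukemia cells in log-phase suspension (RPMI-1640, 10% NuSerum, 2% HEPES-MOPS, 1 mM aminoguanidine, 37 °C, 5% CO2) exposed to analogue for 48 h. Cells washed twice in cold RPMI-1640, extracted with 0.6 N perchloric acid, and polyamines quantified by HPLC. Spermine is reported as % of untreated control.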

L1210 [24] = assay: Compound was evaluated for its impact on spermine levels after 48 hr at concentration 150 uM; format: functional, Mus musculus; summary of the method: as §4
L1210 [25] = assay: Compound level in L1210 cells after 48 hours of incubation at initial concentration of 5 uM is expressed as nmol/10e6 cells; format: functional, Mus musculus; summary of the method: as §3
L1210 [26] = assay: Compound was evaluated for its impact on putrescine (Put) levels after 48 hr at concentration 5 uM; format: functional, Mus musculus; summary of the method: as §2
L1210 [27] = assay: Compound was evaluated for its impact on spermidine levels after 48 hr at concentration 1 uM; format: functional, Mus musculus; summary of the method: as §2
L1210 [28] = assay: Compound level in L1210 cells after 48 hours of incubation at initial concentration of 1 uM is expressed as nmol/10e6 cells; format: functional, Mus musculus; summary of the method: as §3
L1210 [29] = assay: Compound was evaluated for its impact on spermine levels after 48 hr at concentration 1 uM; format: functional, Mus musculus; summary of the method: as §4
L1210 [30] = assay: Compound was evaluated for its impact on spermidine levels after 48 hr at concentration 5 uM; format: functional, Mus musculus; summary of the method: as §2
[31] = target: T1, Ornithine decarboxylase (Mus musculus); assay: Effect of compound on ornithine decarboxylase (ODC) activity expressed as percent of untreated control for ODC (1 uM at 4 h(or 48h))
Summary of the method: (§5)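 L1210 cells exposed to 1 μM analogue for 4 h, or for 48 h in some cases. ODC activity measured as 14CO2 released from [14C]carboxyl-labeled L-ornithine and expressed as % of untreated control.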

L1210 [32] = assay: Compound was evaluated for its impact on spermine levels after 48 hr at concentration 5 uM; format: functional, Mus musculus; summary of the method: as §4
L1210 [33] = assay: Compound was evaluated for its impact on putrescine (Put) levels after 48 hr at concentration 1 uM; format: functional, Mus musculus; summary of the method: as §2
[34] = test system: S-adenosylmethionine decarboxylase (Mus musculus); assay: Effect of compound on S-Adenosyl-methionine decarboxylase (AdoMetDC) activity expressed as percent of untreated control for (AdoMetDC) (1 uM at 6 hr)
[35] = target: T1, Ornithine decarboxylase (Mus musculus); assay: Effect of compound on ornithine decarboxylase (ODC)activity expressed as percent of untreated control for ODC (1 uM at 4 h(or 48h)); summary of the method: as §5

Chain of Spermidine/spermine N(1)-acetyltransferase (SAT) (Mus musculus) (P48026 whole entry, looked up): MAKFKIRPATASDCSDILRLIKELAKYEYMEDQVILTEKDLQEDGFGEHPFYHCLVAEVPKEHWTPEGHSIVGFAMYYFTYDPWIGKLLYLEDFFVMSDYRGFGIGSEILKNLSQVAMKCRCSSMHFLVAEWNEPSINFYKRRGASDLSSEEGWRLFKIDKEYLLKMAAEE
Chain of Spermidine/spermine N(1)-acetyltransferase (SAT) (Mus musculus) (Q6P8J2 whole entry, looked up): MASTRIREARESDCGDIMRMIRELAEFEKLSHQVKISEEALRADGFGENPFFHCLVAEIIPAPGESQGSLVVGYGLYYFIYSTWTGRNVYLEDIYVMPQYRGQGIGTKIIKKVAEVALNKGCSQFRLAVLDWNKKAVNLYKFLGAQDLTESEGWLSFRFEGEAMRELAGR

Row | SMILES | Activity [1] [%] | Polyamine (L1210 [2]) [%] | Activity [3] [%] | Activity (L1210 [4]) | pIC50 (L1210 [5]) | Polyamine (L1210 [6]) [%] | Activity [7] [%] | Polyamine (L1210 [8]) [%] | Activity (L1210 [9]) | Polyamine (L1210 [11]) [%] | Polyamine (L1210 [12]) [%] | pKi (L1210 [13]) | Polyamine (L1210 [14]) [%] | pIC50 (L1210 [16]) | further results
1 | CNCCCNCCCCNCCCNC | 300 | 0 | 3 | 1.26 | < 4.00 | 0 | 40 | 21 | 1.24 | 0 | 0 | 5.96 | – | – | Polyamine (L1210 [10]): 24%
2 | CC(C)NCCCNCCCNCCCNC(C)C | 180 | 0 | 100 | – | < 4.00 | 26 | 100 | – | – | 10 | 12 | 4.40 | 53 | 5.92 | Polyamine (L1210 [15]): 64%
3 | CNCCCCNCCCCNCCCCNC | 140 | 0 | 4 | 1.49 | < 4.00 | 0 | 45 | 30 | 1.03 | 0 | 0 | 6.01 | 27 | 6.49 | –
4 | CCNCCCNCCCNCCCN | 410 | 0 | 5 | 1.69 | < 4.00 | 5 | 33 | 11 | 1.72 | 0 | 2 | 5.11 | 11 | 5.60 | –
5 | CNCCCNCCCNCCCNC | 200 | 0 | 6 | 2.14 | < 4.00 | 5 | 49 | 36 | 1.84 | 0 | 3 | 5.25 | 27 | 5.60 | –
6 | CCNCCCNCCCCNCCCNCC [BIS(ETHYL)SPERMINE] | 460 | – | 3 | – | 4.52 | – | 28 | – | – | – | – | 5.80 | – | 6.74 | Polyamine (L1210 [17]): 0%; Activity (L1210 [18]): 1.13; Polyamine (L1210 [19]): 0%; Polyamine (L1210 [20]): 0%; Activity (L1210 [21]): 0.4; Polyamine (L1210 [22]): 0%; Polyamine (L1210 [23]): 12%; Polyamine (L1210 [24]): 14%
7 | CCNCCCCNCCCNCCCCNCC | 120 | – | – | – | 6.00 | – | 28 | – | – | – | – | 5.40 | – | 6.74 | Activity (L1210 [25]): 1.5; Polyamine (L1210 [26]): 0%; Polyamine (L1210 [27]): 41%; Activity (L1210 [28]): 0.76; Polyamine (L1210 [29]): 52%; Polyamine (L1210 [30]): 0%; Activity [31]: 5%; Polyamine (L1210 [32]): 27%; Polyamine (L1210 [33]): 81%
8 | CC(C)(C)NCCCCNCCCCNCCCCNC(C)(C)C | – | 55 | 100 | – | < 4.00 | 85 | – | 94 | – | 83 | 58 | 4.25 | 72 | 5.52 | Activity [34]: 100%
9 | CCNCCCNCCCCNCCCN | 150 | – | – | – | – | – | 27 | – | – | – | – | – | – | – | Activity [35]: 10%
